{"source": "paper PMC6889220", "about": "(ACS chemical neuroscience, 2019)", "key": {"[1]": {"molecular_target": "T1, recombinant human α2A -R (Homo sapiens, UniProt P08913)", "T1 sequence (P08913 1-465)": "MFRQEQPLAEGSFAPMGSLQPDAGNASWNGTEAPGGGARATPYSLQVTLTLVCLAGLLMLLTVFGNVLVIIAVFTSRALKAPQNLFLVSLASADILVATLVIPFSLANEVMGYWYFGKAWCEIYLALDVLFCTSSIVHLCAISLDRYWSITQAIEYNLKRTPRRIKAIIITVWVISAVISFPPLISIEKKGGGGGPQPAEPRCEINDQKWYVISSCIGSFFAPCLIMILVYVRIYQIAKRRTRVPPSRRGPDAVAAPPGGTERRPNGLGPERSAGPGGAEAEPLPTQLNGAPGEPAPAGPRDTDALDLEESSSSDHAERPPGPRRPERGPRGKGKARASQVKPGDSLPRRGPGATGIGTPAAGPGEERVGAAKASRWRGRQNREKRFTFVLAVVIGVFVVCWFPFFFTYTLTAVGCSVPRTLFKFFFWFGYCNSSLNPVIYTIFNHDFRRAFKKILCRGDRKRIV", "assay": "[3H]clonidine radioligand competitive binding assay", "conditions": "Kd with the Cheng–Prusoff correction, 15 nM [3H]-clonidine"}, "[2]": {"molecular_target": "T2, human α2A adrenergic receptor (Homo sapiens, UniProt P08913)", "T2 sequence (P08913 1-465)": "T1 sequence (P08913 1-465)", "assay": "[35S]GTPγS binding assay", "format": "biochemical", "conditions": "1 μM RX 821002 (selective α2 antagonist)"}, "[3]": {"test_system": "Xenopus laevis tadpoles", "assay": "Hypnotic activity Xenopus laevis tadpole bioassay", "format": "in vivo", "conditions": "for pEC50: Xenopus laevis", "how_it_was_run": "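Albino tadpoles at stages 45–47, 10 per dish, kept at 21–22 °C. They were exposed for 30 min to graded concentrations of test compound, with or without 10 μM atipamezole, in E3 artificial pond water containing <0.01% (v/v) DMSO. Loss of spontaneous movement was scored. Animals were then moved to fresh pond water and watched for toxicity. Each concentration was run in triplicate and reported as mean ± SEM.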"}, "[4]": {"molecular_target": "human serum albumin (hSA) (Homo sapiens, UniProt P02768)", "sequence (P02768 25-609)": "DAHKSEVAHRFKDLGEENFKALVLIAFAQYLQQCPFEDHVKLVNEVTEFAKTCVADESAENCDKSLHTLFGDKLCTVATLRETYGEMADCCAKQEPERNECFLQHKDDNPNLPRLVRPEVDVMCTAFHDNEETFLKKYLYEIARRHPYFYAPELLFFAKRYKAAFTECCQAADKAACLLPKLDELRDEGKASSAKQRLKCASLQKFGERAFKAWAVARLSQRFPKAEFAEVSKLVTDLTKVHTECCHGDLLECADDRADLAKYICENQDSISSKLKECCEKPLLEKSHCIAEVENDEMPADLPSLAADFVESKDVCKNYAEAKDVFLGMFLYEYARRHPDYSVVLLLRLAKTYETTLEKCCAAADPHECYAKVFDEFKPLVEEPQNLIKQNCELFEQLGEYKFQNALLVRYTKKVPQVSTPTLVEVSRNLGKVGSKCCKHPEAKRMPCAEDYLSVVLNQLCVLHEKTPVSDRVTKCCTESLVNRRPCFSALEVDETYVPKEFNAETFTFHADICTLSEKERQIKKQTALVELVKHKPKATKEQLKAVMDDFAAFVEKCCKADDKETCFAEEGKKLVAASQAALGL", "assay": "Isothermal titration calorimetry with human serum albumin", "format": "binding", "how_it_was_run": "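The calorimeter cell held 20 μM human serum albumin in PBS (150 mM NaCl, 20 mM sodium phosphate, pH 7.4), with ddH2O in the reference cell. The titrant was 0.22 mM test compound, made as a filtered saturated PBS solution with concentration checked by UV absorbance. Injections were spaced 300 s apart at 30 °C. Data were corrected for heats of dilution and fitted to a single set of independent sites. Ka from triplicate runs was averaged.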"}, "[5]": {"test_system": "albumin", "conditions": "cited from earlier work"}, "[6]": {"conditions": "0.5 h, read-out: hypnotic EC50 (loss of spontaneous movement)"}}, "note": "pEC50, pKd: −log10 of the molar value. Where two headings read alike, the source gives them in different places."}
{"smiles": "CC(c1cccc(C2(C(F)(F)F)N=N2)c1)c1cnc[nH]1", "note": "(stereo not drawn) [azi-medetomidine, 5-(1-(3-(3-(trifluoromethyl)-3H-diazirine-3-yl)phenyl)ethyl)-1H-imidazole]", "values": [{"measurement": "pKd", "setting": "[1]; with UV exposure (350 nm light, 30 min)", "result": 8.43}, {"measurement": "pKd", "setting": "[1]; without UV", "result": 8.68}, {"measurement": "α2A-R activity in the presence of RX 821,002", "setting": "[2]", "result": "eliminated all α2A -R activity"}, {"measurement": "pEC50", "setting": "[3]; [6]", "result": 5.33}, {"measurement": "toxicity in Xenopus tadpoles", "setting": "[3]; observed after transfer to fresh pond water", "result": "did not display any frank toxicity"}, {"measurement": "pKd", "setting": "[4]", "result": 4.54}]}
{"smiles": "Cc1cccc([C@H](C)c2cnc[nH]2)c1C", "note": "[dexmedetomidine, reference compound]", "values": [{"measurement": "fraction bound to albumin in plasma", "setting": "[5]", "result": "> 90", "unit": "%"}, {"measurement": "pEC50", "setting": "[3]; [6]", "result": 6.07}, {"measurement": "pEC50", "setting": "[3]; read-out: behavioral EC50 in Xenopus tadpoles", "result": 6.10}]}
